Test results published in ChEMBL document CHEMBL2331476, “A novel semisynthetic flavonoid 7-O-galloyltaxifolin upregulates heme oxygenase-1 in RAW264.7 cells via MAPK/Nrf2 pathway” (J Med Chem, 2013).
Calls of active or inactive are those of the source. The rule behind the calls is not given here.

Experiments:
RAW264.7 [1] = assay: Cytotoxicity against mouse RAW264.7 cells assessed as decreased cell viability at 50 uM after 6 hrs by MTT assay; assay type: cell-based; conditions: raw264.7, 6 h
Method in brief: (§1)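 Serum-starved RAW264.7 cells exposed 6 h at 10 or 50 μM; 0.1% DMSO control (100% viability), 1.5% Triton X-100 positive control. Cells washed and incubated 2 h at 37 °C with 0.5 mg/mL MTT in serum-free medium. Formazan dissolved in DMSO, A540 read, viability relative to DMSO-treated cells.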

[2] = biological target: T1, Nuclear factor erythroid 2-related factor 2 (Mus musculus) (UniProt Q60795); assay: Activation of Nrf2 in mouse RAW264.7 cells assessed as upregulation of HO1 protein expression at 50 uM after 6 hrs by Western blotting analysis; assay type: cell-based
T1 sequence (whole entry): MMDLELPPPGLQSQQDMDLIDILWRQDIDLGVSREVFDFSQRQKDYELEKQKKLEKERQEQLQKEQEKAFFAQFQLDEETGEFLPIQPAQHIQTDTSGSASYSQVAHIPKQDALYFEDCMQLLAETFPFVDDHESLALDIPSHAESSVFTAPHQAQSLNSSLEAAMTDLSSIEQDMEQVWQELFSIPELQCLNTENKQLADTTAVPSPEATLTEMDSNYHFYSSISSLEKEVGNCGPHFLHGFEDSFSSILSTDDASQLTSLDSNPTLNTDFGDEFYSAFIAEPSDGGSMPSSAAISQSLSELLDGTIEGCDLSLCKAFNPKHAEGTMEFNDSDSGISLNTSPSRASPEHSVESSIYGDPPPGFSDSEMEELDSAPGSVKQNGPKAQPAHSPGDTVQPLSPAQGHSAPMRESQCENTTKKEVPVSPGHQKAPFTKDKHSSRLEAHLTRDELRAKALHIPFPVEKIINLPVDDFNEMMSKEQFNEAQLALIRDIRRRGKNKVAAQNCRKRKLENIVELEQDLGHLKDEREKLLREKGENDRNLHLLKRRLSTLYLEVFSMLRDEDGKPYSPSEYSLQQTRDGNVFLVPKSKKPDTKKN
Method in brief: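 HO-1 protein in whole-cell lysates (20 μg/lane) of serum-starved RAW264.7 cells after 6 h at 10-50 μM or 50 μM for 1-6 h in serum-free medium, 0.1% DMSO control. Chemiluminescent Western blot; HO-1 densitometry normalized to actin, mean of three experiments.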

[3] = biological target: T1, Nuclear factor erythroid 2-related factor 2 (Mus musculus); assay: Activation of Nrf2 in mouse RAW264.7 cells assessed as upregulation of Hmox1 gene expression at 50 uM after 6 hrs by real-time PCR analysis relative to GAPDH mRNA expression; assay type: cell-based
Method in brief: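 Serum-starved RAW264.7 cells were exposed for 6 h in serum-free medium against a 0.1% DMSO control. Total RNA (2 μg) was reverse-transcribed, then TaqMan qPCR run for Hmox1 and Gapdh over 40 cycles. Crossing points were taken by second-derivative maximum, and fold change calculated by the 2^−ΔΔCT method normalized to Gapdh. Mean ± SD of three experiments.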

[4] = biological target: T1, Nuclear factor erythroid 2-related factor 2 (Mus musculus); assay: Activation of Nrf2 in mouse RAW264.7 cells assessed as nuclear accumulation at 50 uM after 3 hrs by Western blotting analysis; assay type: cell-based
Method in brief: (§2)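 RAW264.7 cells (passage 5−25) seeded at 1 × 10⁵ cells/cm², switched to serum-free medium after 8 h, left overnight, then treated 3 h in serum-free medium; 0.1% DMSO vehicle control. Cells were swollen in hypotonic HEPES/NP-40 buffer for the cytosolic fraction and nuclei extracted in high-salt buffer. Blots loaded 30 μg/lane, Nrf2 densitometry normalized to actin, mean of three experiments.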

[5] = biological target: T1, Nuclear factor erythroid 2-related factor 2 (Mus musculus); assay: Activation of Nrf2 in mouse RAW264.7 cells assessed as cytosolic accumulation at 50 uM after 3 hrs by Western blotting analysis; assay type: cell-based; method in brief: as §2
RAW264.7 [6] = assay: Cytotoxicity against mouse RAW264.7 cells assessed as decreased cell viability at 10 uM after 6 hrs by MTT assay; assay type: cell-based; conditions: raw264.7, 6 h; method in brief: as §1
[7] = biological target: T1, Nuclear factor erythroid 2-related factor 2 (Mus musculus); assay: Activation of Nrf2 in mouse RAW264.7 cells assessed as upregulation of Hmox1 gene expression at 10 to 50 uM after 6 hrs by real-time PCR analysis relative to GAPDH mRNA expression; assay type: cell-based
Method in brief: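 RAW264.7 cells treated 6 h in serum-free medium, 0.1% DMSO control. Total RNA (2 μg) reverse transcribed; TaqMan qPCR for Hmox1 and Gapdh, 40 cycles. Relative expression by 2^−ΔΔCT, normalized to Gapdh; mean ± SD of three experiments.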

[8] = biological target: MAP kinase p38 (Homo sapiens) (UniProt O15264+Q15759+Q16539+P53778); assay: Activation of p38MAPK in mouse RAW264.7 cells assessed as phosphorylation at Thr180/Tyr182 at 5 uM after 30 mins by Western blotting analysis; assay type: cell-based
Method in brief: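 Serum-starved RAW264.7 cells were treated 30 min with 5 μM anisomycin in serum-free medium. Whole-cell lysate was made in Tris/NaCl/SDS/NP-40/Triton buffer with phosphatase and protease inhibitors, pH 7.4, and 35 μg/lane run on 10% SDS-PAGE. Blots were probed for p38 dually phosphorylated at Thr180/Tyr182 versus total p38, with chemiluminescent detection.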

RAW264.7 [9] = assay: Drug uptake in mouse RAW264.7 cells at 50 uM after 10 mins; assay type: ADME, cell-based; conditions: raw264.7, 10 min
Method in brief: (§3)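 Cells given 50 μM for up to 6 h, then scraped, washed twice in PBS and sonicated in methanol with 5% acetic acid. Supernatant analysed by UPLC on a phenyl column (water/1% acetic acid/methanol to methanol gradient, 35 °C) with negative ESI-QqTOF MS. Contents expressed as nmol per 10⁶ cells.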

RAW264.7 [10] = assay: Drug uptake in mouse RAW264.7 cells measured per 10^6 cells at 50 uM after 6 hrs; assay type: ADME, cell-based; conditions: raw264.7, 6 h; method in brief: as §3
RAW264.7 [11] = assay: Drug uptake in mouse RAW264.7 cells measured per 10^6 cells at 50 uM after 3 hrs; assay type: ADME, cell-based; conditions: raw264.7, 3 h; method in brief: as §3
RAW264.7 [12] = assay: Stability in mouse RAW264.7 cells assessed as gallic acid level at 50 uM after 6 hrs by HPLC/MS analysis; assay type: ADME, cell-based; conditions: raw264.7, 6 h

O=c1c(O)c(-c2ccc(O)c(O)c2)oc2cc(O)cc(O)c12 [QUERCETIN]
Activity (RAW264.7 [1]): Non-toxic | fold change (FC) [2]: 1.9 | fold change (FC) [3]: 4.3 | Activity [4]: Active | Activity [5]: Active | Activity (RAW264.7 [6]): Non-toxic

O=c1c(O[C@@H]2O[C@H](CO)[C@@H](O)[C@H](O)[C@H]2O)c(-c2ccc(O)c(O)c2)oc2cc(O)cc(O)c12 [ISOQUERCETIN]
Activity [7]: inactive | Activity (RAW264.7 [1]): Non-toxic | fold change (FC) [2]: 1 | Activity (RAW264.7 [6]): Non-toxic

COc1ccc(C[C@H]2NC[C@H](O)[C@H]2OC(C)=O)cc1
Activity [8]: Active

O=C(O)c1cc(O)c(O)c(O)c1 [GALLIC ACID]
Activity (RAW264.7 [1]): 76% | fold change (FC) [2]: 1.5 | fold change (FC) [3]: 1.5

O=C(Oc1c(-c2ccc(O)c(O)c2)oc2cc(O)cc(O)c2c1=O)c1cc(O)c(O)c(O)c1
Activity [7]: inactive | Drug uptake (RAW264.7 [9]): 85% | Drug uptake (RAW264.7 [10]): 1.8 nmol | Activity (RAW264.7 [1]): 79% | fold change (FC) [2]: 0.9 | Drug uptake (RAW264.7 [11]): 1.75 nmol | Stability (RAW264.7 [12]): Stable

O=C(Oc1cc(O)c2c(=O)c(O)c(-c3ccc(O)c(O)c3)oc2c1)c1cc(O)c(O)c(O)c1
Drug uptake (RAW264.7 [11]): 8.08 nmol

O=C1c2c(O)cc(O)cc2O[C@H](c2ccc(O)c(O)c2)[C@H]1O [(+)-TAXIFOLIN]
Activity [7]: inactive | Activity (RAW264.7 [1]): Non-toxic | fold change (FC) [2]: 1 | Activity (RAW264.7 [6]): Non-toxic
